Experimental data from publication PMC8484140 (Targeted Oncology, 2021).
“Also recorded” adds a separate entry of the source. Like-named read-outs stand apart in the source and are kept apart here.

Key:
[1] = Safety and DLT evaluation; assay type: in vivo, human
[2] = assay type: in vivo, human
[3] = system: HR+/HER2− advanced breast cancer; test: Efficacy by RECIST 1.1, additional 21 patients; assay type: in vivo, human
Outline: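 Additional cohort of 21 postmenopausal women aged ≤65 years. All had ER- and/or PR-positive (>1%) disease, ECOG 0–1 and progression after letrozole/anastrozole, with no prior HDAC inhibitor. […] Response was assessed by RECIST 1.1, with CR/PR confirmed at least 4 weeks after the initial response.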

[4] = system: estrogen receptor-positive advanced breast cancer; conditions: entinostat plus exemestane; prolonged from 19.8; cited from earlier work
[5] = DLT observation stage, 5 mg group
[6] = Stage I, 3 mg/week monotherapy, n=4
[7] = Stage I, 5 mg/week monotherapy, n=12
[8] = Stage I, 7 mg/week monotherapy, n=3
[9] = most common grade 3/4 AEs, 19 dose-escalation patients, stage not stated
[10] = additional 21 patients, entinostat 5 mg/week + exemestane 25 mg/day

Nc1ccccc1NC(=O)c1ccc(CNC(=O)OCc2cccnc2)cc1 [Entinostat]
Tolerability ([1]; 3, 5, 7 mg/week): well tolerated at all doses | Grade 3/4 AEs [1, 5]: 16.7% | Suspicious DLT (G3 ventricular tachycardia) [1, 5]: one | Grade 3/4 AEs ([1]; DLT observation stage, 7 mg group): 33.3% | CTCAE grade 3 AE ([1]; Stage I, 3 mg/week group): no CTCAE grade 3 AE occurred | AKP elevation, entinostat-related AE of all grades [1, 6]: 0 No. (%) | ALT elevation, entinostat-related AE of all grades [1, 6]: 0 No. (%) | AST elevation, entinostat-related AE of all grades [1, 6]: 0 No. (%) | Abdominal pain, entinostat-related AE of all grades [1, 6]: 0 No. (%) | Anemia, entinostat-related AE of all grades [1, 6]: 2 (50) No. (%) | Back pain, entinostat-related AE of all grades [1, 6]: 0 No. (%) | Chest pain, entinostat-related AE of all grades [1, 6]: 0 No. (%) | Creatine increase, entinostat-related AE of all grades [1, 6]: 0 No. (%) | Creatinine phosphokinase increase, entinostat-related AE of all grades [1, 6]: 0 No. (%) | Debilitation, entinostat-related AE of all grades [1, 6]: 0 No. (%) | Diarrhea, entinostat-related AE of all grades [1, 6]: 0 No. (%) | Fatigue, entinostat-related AE of all grades [1, 6]: 0 No. (%) | Flatulence, entinostat-related AE of all grades [1, 6]: 0 No. (%) | Headache, entinostat-related AE of all grades [1, 6]: 0 No. (%) | Hypoalbuminemia, entinostat-related AE of all grades [1, 6]: 0 No. (%) | Hypocalcemia, entinostat-related AE of all grades [1, 6]: 0 No. (%) | Hypokalemia, entinostat-related AE of all grades [1, 6]: 0 No. (%) | Hypoproteinemia, entinostat-related AE of all grades [1, 6]: 0 No. (%) | LDH increase, entinostat-related AE of all grades [1, 6]: 0 No. (%) | Leukopenia, entinostat-related AE of all grades [1, 6]: 3 (75) No. (%) | Limb pain, entinostat-related AE of all grades [1, 6]: 0 No. (%) | Nausea, entinostat-related AE of all grades [1, 6]: 0 No. (%) | Neutropenia, entinostat-related AE of all grades [1, 6]: 3 (75) No. (%) | Palpitation, entinostat-related AE of all grades [1, 6]: 0 No. (%) | Serum Ca^2+ decrease, entinostat-related AE of all grades [1, 6]: 0 No. (%) | Serum Na+ decrease, entinostat-related AE of all grades [1, 6]: 0 No. (%) | Serum albumin decrease, entinostat-related AE of all grades [1, 6]: 0 No. (%) | Serum phosphate decrease, entinostat-related AE of all grades [1, 6]: 0 No. (%) | Serum urea increase, entinostat-related AE of all grades [1, 6]: 0 No. (%) | Thrombocytopenia, entinostat-related AE of all grades [1, 6]: 0 No. (%) | Γ-GT elevation, entinostat-related AE of all grades [1, 6]: 0 No. (%) | α-HBDH elevation, entinostat-related AE of all grades [1, 6]: 0 No. (%) | Cases of CTCAE grade 3 AE ([1]; Stage I, 5 mg/week group): four | AKP elevation, entinostat-related AE of all grades [1, 7]: 2 (16.7) No. (%) | ALT elevation, entinostat-related AE of all grades [1, 7]: 2 (16.7) No. (%) | AST elevation, entinostat-related AE of all grades [1, 7]: 2 (16.7) No. (%) | Abdominal pain, entinostat-related AE of all grades [1, 7]: 2 (16.7) No. (%) | Anemia, entinostat-related AE of all grades [1, 7]: 0 No. (%) | Back pain, entinostat-related AE of all grades [1, 7]: 3 (25) No. (%) | Chest pain, entinostat-related AE of all grades [1, 7]: 2 (16.7) No. (%) | Creatine increase, entinostat-related AE of all grades [1, 7]: 0 No. (%) | Creatinine phosphokinase increase, entinostat-related AE of all grades [1, 7]: 0 No. (%) | Debilitation, entinostat-related AE of all grades [1, 7]: 2 (16.7) No. (%) | Diarrhea, entinostat-related AE of all grades [1, 7]: 0 No. (%) | Fatigue, entinostat-related AE of all grades [1, 7]: 2 (16.7) No. (%) | Flatulence, entinostat-related AE of all grades [1, 7]: 2 (16.7) No. (%) | Headache, entinostat-related AE of all grades [1, 7]: 3 (25) No. (%) | Hypoalbuminemia, entinostat-related AE of all grades [1, 7]: 0 No. (%) | Hypocalcemia, entinostat-related AE of all grades [1, 7]: 0 No. (%) | Hypokalemia, entinostat-related AE of all grades [1, 7]: 0 No. (%) | Hypoproteinemia, entinostat-related AE of all grades [1, 7]: 0 No. (%) | LDH increase, entinostat-related AE of all grades [1, 7]: 0 No. (%) | Leukopenia, entinostat-related AE of all grades [1, 7]: 7 (58.3) No. (%) | Limb pain, entinostat-related AE of all grades [1, 7]: 0 No. (%) | Neutropenia, entinostat-related AE of all grades [1, 7]: 4(33.3) No. (%) | Palpitation, entinostat-related AE of all grades [1, 7]: 2 (16.7) No. (%) | Serum Ca^2+ decrease, entinostat-related AE of all grades [1, 7]: 0 No. (%) | Serum Na+ decrease, entinostat-related AE of all grades [1, 7]: 0 No. (%) | Serum albumin decrease, entinostat-related AE of all grades [1, 7]: 0 No. (%) | Serum phosphate decrease, entinostat-related AE of all grades [1, 7]: 0 No. (%) | Serum urea increase, entinostat-related AE of all grades [1, 7]: 0 No. (%) | Thrombocytopenia, entinostat-related AE of all grades [1, 7]: 2 (16.7) No. (%) | Γ-GT elevation, entinostat-related AE of all grades [1, 7]: 2 (16.7) No. (%) | α-HBDH elevation, entinostat-related AE of all grades [1, 7]: 2 (16.7) No. (%) | AKP elevation, entinostat-related AE of all grades [1, 8]: 0 No. (%) | ALT elevation, entinostat-related AE of all grades [1, 8]: 0 No. (%) | AST elevation, entinostat-related AE of all grades [1, 8]: 0 No. (%) | Abdominal pain, entinostat-related AE of all grades [1, 8]: 0 No. (%) | Anemia, entinostat-related AE of all grades [1, 8]: 0 No. (%) | Back pain, entinostat-related AE of all grades [1, 8]: 0 No. (%) | Chest pain, entinostat-related AE of all grades [1, 8]: 0 No. (%) | Creatine increase, entinostat-related AE of all grades [1, 8]: 0 No. (%) | Creatinine phosphokinase increase, entinostat-related AE of all grades [1, 8]: 0 No. (%) | Debilitation, entinostat-related AE of all grades [1, 8]: 0 No. (%) | Diarrhea, entinostat-related AE of all grades [1, 8]: 0 No. (%) | Fatigue, entinostat-related AE of all grades [1, 8]: 0 No. (%) | Flatulence, entinostat-related AE of all grades [1, 8]: 0 No. (%) | Headache, entinostat-related AE of all grades [1, 8]: 0 No. (%) | Hypoalbuminemia, entinostat-related AE of all grades [1, 8]: 0 No. (%) | Hypocalcemia, entinostat-related AE of all grades [1, 8]: 0 No. (%) | Hypokalemia, entinostat-related AE of all grades [1, 8]: 0 No. (%) | Hypoproteinemia, entinostat-related AE of all grades [1, 8]: 0 No. (%) | LDH increase, entinostat-related AE of all grades [1, 8]: 0 No. (%) | Leukopenia, entinostat-related AE of all grades [1, 8]: 0 No. (%) | Limb pain, entinostat-related AE of all grades [1, 8]: 0 No. (%) | Nausea, entinostat-related AE of all grades [1, 8]: 0 No. (%) | Neutropenia, entinostat-related AE of all grades [1, 8]: 2 (66.7) No. (%) | Palpitation, entinostat-related AE of all grades [1, 8]: 0 No. (%) | Serum Ca^2+ decrease, entinostat-related AE of all grades [1, 8]: 0 No. (%) | Serum Na+ decrease, entinostat-related AE of all grades [1, 8]: 0 No. (%) | Serum albumin decrease, entinostat-related AE of all grades [1, 8]: 0 No. (%) | Serum phosphate decrease, entinostat-related AE of all grades [1, 8]: 0 No. (%) | Serum urea increase, entinostat-related AE of all grades [1, 8]: 0 No. (%) | Thrombocytopenia, entinostat-related AE of all grades [1, 8]: 0 No. (%) | Γ-GT elevation, entinostat-related AE of all grades [1, 8]: 0 No. (%) | α-HBDH elevation, entinostat-related AE of all grades [1, 8]: 0 No. (%) | Patients with entinostat-related AEs ([1]; Stage I, all 19 patients): 100% | Dose-limiting toxicity (DLT) in Stage I ([1]; all dose groups (3, 5, 7 mg/week)): no patients experienced a DLT; also recorded: no DLT events occurred | Grade 3/4 neutropenia [1, 9]: 31.6% | Grade 3/4 thrombocytopenia [1, 9]: 15.8% | Median tolerance limit (MLT) ([1]; throughout the trial, up to 7 mg/week): not achieved | Grade 3/4 anemia [2, 10]: 9.5% | Grade 3/4 fatigue [2, 10]: 9.5% | Grade 3/4 neutropenia [2, 10]: 38% | Grade 3/4 thrombocytopenia [2, 10]: 9.5% | Occurrence rate of thrombocytopenia ([2]; entinostat in combination with exemestane, as quoted in Discussion): 10% | ORR (CR+PR) ([3]; 21 patients, entinostat 5 mg + exemestane 25 mg, 95% CI: 1.17–30.38): 9.52% | Clinical benefit rate (CBR, CR+PR+SD over 24 weeks) ([3]; 21 patients, entinostat 5 mg + exemestane 25 mg, 95% CI: 21.82–65.98): 42.86% | Median progression-free survival [3, 10]: 9.41 months | Overall survival (OS) [4]: 28.1 months
